TNAP act hiacc: TNAP (human) activation, high acceptor | AID 1136 | activation factor at 20 µM | 200,000 tested, under 10 active | purified TNAP, CDP-star luminescence, 1 M DEA, 30 min; stronger effect = higher value; 0 = EDTA background, 1 = DMSO-only activity;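 active = activation factor at least 2 at 20 µM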
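Assay system: human TNAP; Input: enzyme diluted 1/800 final; Reagent: CDP-star luminogenic substrate at 100 µM final; Timing: 30 min, room temperature; Signal: luminescence; Evaluation: TNAP activation factor scaled between EDTA and DMSO control wells.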
p97 inhibitor: blocks human p97 ATPase activity | P55072 | recombinant p97 ATPase, Kinase-Glo ATP luminescence, 3 h | inhibition, % at 8 µM | actives 0.42% (n = 220,000) | AID 1481; in the data active = inhibition above about 15%;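 note: 0% = DMSO vehicle and 100% = wells lacking enzyme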
Target sequence (P55072 whole entry, looked up): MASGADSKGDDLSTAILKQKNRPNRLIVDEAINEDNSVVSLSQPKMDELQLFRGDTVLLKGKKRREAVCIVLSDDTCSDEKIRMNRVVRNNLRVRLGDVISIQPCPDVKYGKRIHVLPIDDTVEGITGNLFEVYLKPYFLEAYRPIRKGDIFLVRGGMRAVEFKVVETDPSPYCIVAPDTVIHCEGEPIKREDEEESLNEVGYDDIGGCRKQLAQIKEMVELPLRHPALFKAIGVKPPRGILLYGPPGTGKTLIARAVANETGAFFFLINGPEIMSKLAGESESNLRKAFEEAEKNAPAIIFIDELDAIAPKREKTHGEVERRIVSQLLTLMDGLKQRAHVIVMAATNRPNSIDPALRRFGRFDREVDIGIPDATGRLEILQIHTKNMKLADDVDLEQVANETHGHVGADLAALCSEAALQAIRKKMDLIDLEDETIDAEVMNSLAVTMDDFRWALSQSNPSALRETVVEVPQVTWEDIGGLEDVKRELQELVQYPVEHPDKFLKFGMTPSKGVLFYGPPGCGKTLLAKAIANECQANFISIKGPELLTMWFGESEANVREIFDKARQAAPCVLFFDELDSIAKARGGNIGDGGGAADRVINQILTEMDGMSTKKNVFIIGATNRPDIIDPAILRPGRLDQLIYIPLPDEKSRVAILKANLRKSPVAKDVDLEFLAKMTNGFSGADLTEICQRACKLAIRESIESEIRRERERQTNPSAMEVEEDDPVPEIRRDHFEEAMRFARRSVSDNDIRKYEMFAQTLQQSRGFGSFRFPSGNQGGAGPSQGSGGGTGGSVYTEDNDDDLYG
Redox H2O2 prof: compounds producing H2O2 with reducing agent – biochemical, NIH compound library profiling, artefact control for MLSCN library redox annotation, primary screen | DTT-dependent redox cycling H2O2, phenol red/HRP absorbance; 100% = 100 µM peroxide control, 0% = buffer | activation, % at 10 µM | actives 0.03% (n = 200,000) | AID 878;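 active = activation of at least 50% relative to the plate's high and low controls in the primary single-dose screen; inactive = activation below 50%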;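 note: compound incubated with DTT at 0.8 mM final as the reducing agent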
TNAP inh noacc: inhibitors of human TNAP without phosphate acceptor | P05186 | purified TNAP, CDP-star luminescence, 30 min | inhibition, % at 20 µM | actives 0.26% (n = 200,000);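 active = tissue-nonspecific alkaline phosphatase inhibition above about 50% at 20 µM in the single-dose screen, limit read from the data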;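 note: 0% = DMSO negative control and 100% = EDTA positive control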
TNAP inh hiacc: blocks human TNAP under high phosphate acceptor concentration. P05186. purified TNAP, CDP-star luminescence, 1 M DEA. inhibition, % at 20 µM. actives 0.03% (n = 200,000). AID 1135;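 active = over 50% inhibition of tissue-nonspecific alkaline phosphatase at 20 µM in the single-dose screen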;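 note: plate controls were DMSO wells for no effect and EDTA-quenched wells as full inhibition for full effect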
PERK inh: inhibitors of human PERK kinase; Q9NZJ5; inhibition, % at 5.6 µM; CHO PERK-DD fusion, SEAP luminescence translation reporter; actives 0.17% (n = 220,000); AID 1416;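 active = inhibition above the mean inhibition of all tested compounds plus 3 SD, set separately per screening campaign, cut at about 2.9% in these data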;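 note: PERK kinase domain activated by AP20187 dimerizer at 100 nM; 0% = DMSO with dimerizer and 100% = rapamycin at 8.4 µM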
Active calls of the source: *; nt = no result given; ! = a repeat was not active. Shown are actives, neighbours in structure and some others; about 0.86% of the full set was active somewhere.

SMILES	TNAP act hiacc	p97 inhibitor	Redox H2O2 prof	TNAP inh noacc	TNAP inh hiacc	PERK inh
CC1CCC(NC(=O)Cn2cc3c(n2)CCCC3)CC1 (stereo not given)	1	2	-1	-1	-5	2
O=C(/C=C/c1ccccc1Cl)Nn1cnc2ccccc2c1=O	1	3	0	-16	-2	1
Cn1cc(C(=O)Nc2ccc(Cl)cc2)c(C(F)(F)F)n1	1	7	-1	-2	-1	1
CCOC(CCn1c(SCC(=O)Nc2cc(C)on2)nc2ccccc2c1=O)OCC	1.1	0	-2	-5	-8	1
O=C(Nc1ccccc1)N1CCc2scc[n+]2-c2ccccc21	1	6	0	70*	0	2
O=C(CSc1nnnn1-c1ccc(F)cc1)c1ccc(O)c(O)c1	0.9	4	-1	75*	15	0
C[C@](N)(Cc1ccc(O)c(O)c1)C(=O)O	1	-1	0	54*	5	1
CCOC(=O)C(CC)(CC)C(=O)/C=C/c1ccc(Br)cc1	1	3	2	-7	-3	3.2*
Cc1nc2nc(-c3ccccc3)cc(=O)n2[nH]1	1.1	-8	0	0	-5	3.0*
COc1ccc(S(=O)(=O)Nc2cc(Sc3ncn[nH]3)c(O)c3ccccc23)cc1	1	31*	1	29	4	-1
COc1ccc(OCc2nc(-c3ccc(F)c(F)c3)cs2)cc1	nt	-1	nt	nt	nt	3.3*
Cc1ccc(C)c(S(=O)(=O)C(C#N)c2nc3ccccc3nc2N2CCOCC2)c1 (stereo not given)	1	0	0	-9	1	1
O=S(=O)(Nc1ccc(N=Nc2ccccc2)cc1)c1ccccc1	0.9	1	0	10	15	0
CN(C)c1ccc(/C=C2/C(=O)N(c3ccc([N+](=O)[O-])cc3)N=C2N2CCOCC2)cc1	0.9	32*	-7	35	14	1
Cc1ccc(NC2=C(N3CCOCC3)C(=O)c3ccccc3C2=O)cc1	1	6	2	0	-1	3.2*
CC(NC(=O)CSc1nc2ccc(N)cc2s1)c1ccccc1 (stereo not given)	1.1	7	0	2	-6	1
O=C(NNC(=O)c1ccc(F)cc1F)c1ccc2c(c1)OCO2	1	6	0	4	1	1
O=C(CSc1n[nH]c(-c2ccccc2Cl)n1)NCc1cccc(C(=O)O)c1	1	-6	0	93*	0	1
CCOC(=O)C1=NN(c2ccccc2)C(=O)C1	nt	7	nt	nt	nt	2.9*
O=C(O)c1ccc(N/N=C/C(Br)=C/c2ccccc2)cc1	nt	15*	nt	nt	nt	0
CCN(CC)C(=O)C(=O)N/N=C/c1cccs1	1	5	2	-7	-3	3.1*
Cc1ccc(C)c(Nc2c(F)c(F)c(F)c(F)c2C(=O)O)c1	1	2	0	-30	-4	0
CC1CC(C)CN(C2CCN(Cc3cccnc3)CC2)C1 (stereo not given)	1.1	3	-1	-4	-9	0
COc1cccc(NC(=O)C(=O)N2CCOCC2)c1	1	4	0	-2	4	0
CN1c2ccccc2C(C)(C)C12C=Nc1c(ccc3ccccc13)O2 (stereo not given)	1.1	-1	-4	-11	-6	1
SMILES	TNAP act hiacc	p97 inhibitor	Redox H2O2 prof	TNAP inh noacc	TNAP inh hiacc	PERK inh
C[C@@H](C(=O)N1CCNCC1)n1cc(CCCN=C(N)N)nn1	1	1	1	-1	-1	1
CCOc1ccc(-c2n[nH]c(C(=O)NN)c2C)cc1	1.1	-2	-1	82*	-7	0
COc1ccccc1-c1nnc2n1N=C(c1ccc(O)c(O)c1)CS2	1	7	0	67*	4	1
FC(F)(F)c1cc(-c2ccco2)nc2ncnn12	1	0	0	-2	1	2
COc1ccc(-c2[nH]ncc2CN2CCCO2)c(F)c1	1.1	-2	0	64*	-8	0
O=C(CCC(=O)Nc1cccc(Cl)c1)N/N=C/c1cc([N+](=O)[O-])ccc1O	0.9	3	-1	80*	10	1
O=c1[nH]nc(-c2cccs2)c2ccccc12	1.1	5	-2	-4	-6	2
O=C(COC(=O)c1ccc2c(c1Cl)C(=O)c1ccccc1C2=O)NC1CCCCC1	1	9	1	-5	3	0
COCc1nnc(NC(=O)c2ccc(S(=O)(=O)N(C)C3CCCCC3)cc2)o1	1	0	-1	-11	-2	1
Oc1ccc(N=Nc2n[nH]c(-c3ccc(Br)cc3)n2)cc1	0.6	4	0	75*	44	0
Cc1c(-c2cc(C(=O)O)on2)cnn1C	1	2	0	-13	-3	1
N/C(=N\OC(=O)Cc1ccc(-c2ccccc2)cc1)c1ccccn1	1	1	1	-10	-2	0
CC1CC2(CC(C)(C(=O)CSc3n[nH]c(-c4ccccc4Cl)n3)OC2=O)C(=O)O1 (stereo not given)	1	4	2	53*	-3	1
Cc1cc(=O)n(-c2ccc(O)cc2)[nH]1	1	21*	0	-7	-1	0
COc1ccc(CC(=O)O/N=C(\N)c2ccccn2)cc1	nt	8	nt	nt	nt	3.1*
CCOc1ccc(N(CC(=O)NC(C(C)C)C(C)C)S(=O)(=O)c2ccc(OC)c(OC)c2)cc1	1	1	0	-5	-3	-1
C=CCSc1n[nH]c(-c2ccc(OC)cc2)n1	1	2	2	80*	-3	-1
O=C(NC1(O)C(=O)c2ccccc2C1=O)c1ccccc1	1	9	0	-6	-2	2
Cc1c(N2C(=O)C3C4C=CC(C4)C3C2=O)c(=O)n(-c2ccccc2)n1C (stereo not given)	nt	7	nt	nt	nt	1
COc1c(Cl)cc(C(=O)NN)cc1Cl	1	0	1	-3	0	1
COc1ccc(-n2c(C)cc(C3=NNC(=NC4CC4)SC3)c2C)cc1	1	22*	-1	3	-4	1
COC(=O)c1ccc(-c2ccc(C(c3c(C)[nH][nH]c3=O)c3c(C)[nH][nH]c3=O)o2)cc1	0.9	11	0	-21	11	0
COc1ccc(C2C(C(=O)c3ccccc3)N3c4ccccc4C=CC3C2[N+](=O)[O-])cc1 (stereo not given)	0.9	4	1	14	12	0
COCC1CCN(Cc2cn[nH]c2-c2ccc(OC)cc2F)C1 (stereo not given)	1	1	7	74*	-3	0
COc1ccc(C(=O)Nc2nccs2)cc1[N+](=O)[O-]	1	5	0	-12	-2	0
Cc1ccc(-c2noc(-c3ccoc3C)n2)cc1	1	3	-2	-4	-2	1
CN1CCS/C1=C/C=C1\SC(=S)N(CC(=O)O)C1=O	0.6	4	0	41	43	0

Compound activity (PubChem BioAssay)
